Laboratory results: ChEMBL document CHEMBL1649392, “Synthesis of substituted 3-amino-N-phenyl-1H-indazole-1-carboxamides endowed with antiproliferative activity” (Eur J Med Chem, 2011)

Assays:
Assay type in all cases: functional
T47D = assay: Antiproliferative activity against human T47D cells after 48 hrs by sulforhodamine B assay
In short: (§1)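 NCI 60-cell-line panel screen: single dose 10 µM first, then 5-dose testing (0.01, 0.1, … molar series). For each line, GI50 is the molar concentration giving 50% inhibition of net cell growth, TGI gives total inhibition of net growth, and LC50 gives 50% net cell death. Method follows the NCI DTP protocol.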

[1] = Antiproliferative activity against human […] cells after 48 hrs by sulforhodamine B assay
In short: (§2)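 NCI 60-cell-line panel covering nine cancer types (leukemia, non-small cell lung, colon, CNS, melanoma, ovarian, renal, prostate, breast). Compounds were first tested at a single dose, then in a five-dose screen (series starting 0.01, 0.1 …) if they met NCI threshold criteria. Reported per line: GI50 (molar concentration inhibiting 50% net growth), TGI (total growth inhibition) and LC50 (50% net cell death).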

HOP-62 = assay: Antiproliferative activity against human HOP62 cells after 48 hrs by sulforhodamine B assay; settings: HOP-62, 48 h; in short: as §2
HOP-92 = assay: Antiproliferative activity against human HOP92 cells after 48 hrs by sulforhodamine B assay; settings: HOP-92, 48 h; in short: as §2
NCI-H322M = assay: Antiproliferative activity against human NCI-H322M cells after 48 hrs by sulforhodamine B assay; in short: as §2
NCI-H460 = assay: Antiproliferative activity against human NCI-H460 cells after 48 hrs by sulforhodamine B assay; settings: NCI-H460, 48 h; in short: as §2
NCI-H522 = assay: Antiproliferative activity against human NCI-H522 cells after 48 hrs by sulforhodamine B assay; settings: NCI-H522, 48 h; in short: as §2
COLO 205 = assay: Antiproliferative activity against human COLO205 cells after 48 hrs by sulforhodamine B assay; settings: COLO 205, 48 h; in short: as §2
HCC 2998 = assay: Antiproliferative activity against human HCC2998 cells after 48 hrs by sulforhodamine B assay; settings: HCC 2998, 48 h; in short: as §2
HCT-15 = assay: Antiproliferative activity against human HCT15 cells after 48 hrs by sulforhodamine B assay; settings: HCT-15, 48 h; in short: as §2
KM12 = assay: Antiproliferative activity against human KM12 cells after 48 hrs by sulforhodamine B assay; settings: KM12, 48 h; in short: as §2
SF-268 = assay: Antiproliferative activity against human SF268 cells after 48 hrs by sulforhodamine B assay; settings: SF-268, 48 h; in short: as §2
SF-295 = assay: Antiproliferative activity against human SF295 cells after 48 hrs by sulforhodamine B assay; settings: SF-295, 48 h; in short: as §2
SNB-19 = assay: Antiproliferative activity against human SNB19 cells after 48 hrs by sulforhodamine B assay; settings: SNB-19, 48 h; in short: as §2
SNB-75 = assay: Antiproliferative activity against human SNB75 cells after 48 hrs by sulforhodamine B assay; settings: SNB-75, 48 h; in short: as §2
Malme-3M = assay: Antiproliferative activity against human MALME-3M cells after 48 hrs by sulforhodamine B assay; in short: as §2
SK-MEL-2 = assay: Antiproliferative activity against human SK-MEL-2 cells after 48 hrs by sulforhodamine B assay; settings: SK-MEL-2, 48 h; in short: as §2
SK-MEL-28 = assay: Antiproliferative activity against human SK-MEL-28 cells after 48 hrs by sulforhodamine B assay; settings: SK-MEL-28, 48 h; in short: as §2
UACC-257 = assay: Antiproliferative activity against human UACC257 cells after 48 hrs by sulforhodamine B assay; settings: UACC-257, 48 h; in short: as §1
UACC-62 = assay: Antiproliferative activity against human UACC62 cells after 48 hrs by sulforhodamine B assay; settings: UACC-62, 48 h; in short: as §1
IGROV-1 = assay: Antiproliferative activity against human IGROV1 cells after 48 hrs by sulforhodamine B assay; settings: IGROV-1, 48 h; in short: as §2
OVCAR-5 = assay: Antiproliferative activity against human OVCAR5 cells after 48 hrs by sulforhodamine B assay; settings: OVCAR-5, 48 h; in short: as §2
SK-OV-3 = assay: Antiproliferative activity against human SKOV3 cells after 48 hrs by sulforhodamine B assay; settings: SK-OV-3, 48 h; in short: as §2
A498 = assay: Antiproliferative activity against human A498 cells after 48 hrs by sulforhodamine B assay; settings: A498, 48 h; in short: as §2
ACHN = assay: Antiproliferative activity against human ACHN cells after 48 hrs by sulforhodamine B assay; settings: read-out: LC50 (the source's name); in short: as §2
CAKI-1 = assay: Antiproliferative activity against human Caki1 cells after 48 hrs by sulforhodamine B assay; settings: CAKI-1, 48 h; in short: as §2
RXF 393 = assay: Antiproliferative activity against human RXF393 cells after 48 hrs by sulforhodamine B assay; settings: RXF 393, 48 h; in short: as §2
SN12C = assay: Antiproliferative activity against human SN12C cells after 48 hrs by sulforhodamine B assay; in short: as §2
PC-3 = assay: Antiproliferative activity against human PC3 cells after 48 hrs by sulforhodamine B assay; settings: PC-3, 48 h; in short: as §2
DU-145 = assay: Antiproliferative activity against human DU145 cells after 48 hrs by sulforhodamine B assay; settings: DU-145, 48 h, read-out: LC50 (the source's name); in short: as §2
[2] = Antiproliferative activity against human Hs 578T cells after 48 hrs by sulforhodamine B assay; in short: as §2
[3] = read-out: LC50 (the source's name)

Nc1nn(C(=O)Nc2ccc(Cc3ccccc3)cc2)c2ccccc12
LC50 (concentration giving 50% net cell death) (T47D): > 100 µM | TGI (T47D): > 100 µM | GI50 [1]: 1860 nM | TGI [1]: 25.8 µM | CC50 [1, 3]: 84 µM | LC50 (concentration causing 50% net cell death) (HOP-62): > 100 µM | TGI (HOP-62): 46.5 µM | LC50 (HOP-92): > 100 µM | TGI (HOP-92): 42.6 µM | TGI (NCI-H322M): > 100 µM | CC50 (NCI-H322M; [3]): > 100 µM | TGI (NCI-H460): 13 µM | GI50 (NCI-H522): 2900 nM | LC50 (concentration causing 50% net cell death) (NCI-H522): > 100 µM | TGI (NCI-H522): > 100 µM | LC50 (concentration causing 50% net cell death) (COLO 205): > 100 µM | TGI (COLO 205): 37.7 µM | TGI (HCC 2998): 35.9 µM | CC50 (HCC 2998; [3]): > 100 µM | LC50 (concentration causing 50% net cell death) (HCT-15): > 100 µM | TGI (HCT-15): > 100 µM | TGI (KM12): > 100 µM | CC50 (KM12; [3]): > 100 µM | TGI (SF-268): 32.3 µM | CC50 (SF-268; [3]): > 100 µM | GI50 (SF-295): 530 nM | LC50 (SF-295): > 100 µM | TGI (SF-295): > 100 µM | TGI (SNB-19): > 100 µM | CC50 (SNB-19; [3]): > 100 µM | GI50 (SNB-75): 17 µM | LC50 (concentration causing 50% net cell death) (SNB-75): > 100 µM | TGI (SNB-75): 47.4 µM | LC50 (concentration causing 50% net cell death) (Malme-3M): > 100 µM | TGI (Malme-3M): 64.1 µM | TGI (SK-MEL-2): > 100 µM | CC50 (SK-MEL-2; [3]): > 100 µM | TGI (SK-MEL-28): > 100 µM | CC50 (SK-MEL-28; [3]): > 100 µM | GI50 (UACC-257): 10 µM | TGI (UACC-257): 50.9 µM | CC50 (UACC-257; [3]): > 100 µM | TGI (UACC-62): > 100 µM | CC50 (UACC-62; [3]): > 100 µM | TGI (IGROV-1): 48.8 µM | CC50 (IGROV-1; [3]): > 100 µM | TGI (OVCAR-5): > 100 µM | CC50 (OVCAR-5; [3]): > 100 µM | TGI (SK-OV-3): > 100 µM | CC50 (SK-OV-3; [3]): > 100 µM | TGI (A498): 31.5 µM | CC50 (A498; [3]): 59.6 µM | CC50 (ACHN): > 100 µM | TGI (CAKI-1): 58 µM | CC50 (CAKI-1; [3]): > 100 µM | TGI (RXF 393): 58.2 µM | CC50 (RXF 393; [3]): > 100 µM | TGI (SN12C): 28 µM | CC50 (SN12C; [3]): 60.6 µM | TGI (PC-3): 51.1 µM | CC50 (PC-3; [3]): > 100 µM | CC50 (DU-145): > 100 µM | TGI [2]: 71.8 µM | CC50 [2, 3]: > 100 µM
